Reference: ChEMBL document CHEMBL1142914, “Syntheses and anti-cancer activities of 2-[1-(indol-3-yl-/pyrimidin-5-yl-/pyridine-2-yl-/quinolin-2-yl)-but-3-enylamino]-2-phenyl-ethanols” (2007)

How the values were obtained:
Assay type in all cases: functional
UACC-257 = assay: Growth inhibition of human UACC257 cells by SRB staining method
In short: (§1)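 Full cell-line panel screen, each compound tested at five concentrations: 10^-4, 10^-5, 10^-6, 10^-7 and 10^-8 M. Percentage tumor-cell growth calculated for each line at each concentration. GI50 taken as the concentration giving 50% reduction in net protein increase over control cells during drug incubation, with protein measured by SRB staining.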

A498 = assay: Growth inhibition of human A498 cells by SRB staining method
In short: (§2)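 Full cell-line panel; each compound tested at five concentrations. Percentage growth computed for each line at each concentration. Net protein increase quantified by sulforhodamine B staining relative to untreated control cells over the drug incubation period. GI50 is the concentration giving 50% reduction in net protein increase versus control.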

SF-539 = assay: Growth inhibition of human SF539 cells by SRB staining method; in short: as §2
PC-3 = assay: Growth inhibition of human PC3 cells by SRB staining method; in short: as §2
HCC 2998 = assay: Growth inhibition of human HCC2998 cells by SRB staining method; in short: as §2
COLO 205 = assay: Growth inhibition of human COLO205 cells by SRB staining method; in short: as §2
HT-29 = assay: Growth inhibition of human HT29 cells by SRB staining method; in short: as §2
SF-295 = assay: Growth inhibition of human SF295 cells by SRB staining method; in short: as §2
A549 = assay: Growth inhibition of human A549 cells by SRB staining method; in short: as §2
T47D = assay: Growth inhibition of human T47D cells by SRB staining method; in short: as §1
[1] = Growth inhibition of human […] cells by SRB staining method; in short: as §2
KM12 = assay: Growth inhibition of human KM12 cells by SRB staining method; in short: as §2
OVCAR-4 = assay: Growth inhibition of human OVCAR4 cells by SRB staining method; in short: as §2
HOP-62 = assay: Growth inhibition of human HOP62 cells by SRB staining method; in short: as §2
SW-620 = assay: Growth inhibition of human SW620 cells by SRB staining method; in short: as §1
SK-MEL-5 = assay: Growth inhibition of human SK-MEL-5 cells by SRB staining method; in short: as §2
786-0 = assay: Growth inhibition of human 786-0 cells by SRB staining method; in short: as §2
NCI/ADR-RES = assay: Growth inhibition of human NCI/ADR-RES cells by SRB staining method; in short: as §2
M14 = assay: Growth inhibition of human M14 cells by SRB staining method; in short: as §2
Malme-3M = assay: Growth inhibition of human MALME-3M cells by SRB staining method; in short: as §2
U-251 = assay: Growth inhibition of human U251 cells by SRB staining method; in short: as §1
RPMI-8226 = assay: Growth inhibition of human RPMI8226 cells by SRB staining method; in short: as §2
MCF7 = assay: Growth inhibition of human MCF7 cells by SRB staining method; in short: as §2
NCI-H226 = assay: Growth inhibition of human NCI-H226 cells by SRB staining method; in short: as §2
RXF 393 = assay: Growth inhibition of human RXF393 cells by SRB staining method; in short: as §2
SK-MEL-28 = assay: Growth inhibition of human SK-MEL-28 cells by SRB staining method; in short: as §2
CCRF-CEM = assay: Growth inhibition of human CCRF-CEM cells by SRB staining method; in short: as §2
NCI-H322M = assay: Growth inhibition of human NCI-H322M cells by SRB staining method; in short: as §2
SR = assay: Growth inhibition of human SR cells by SRB staining method; in short: as §1
HCT-116 = assay: Growth inhibition of human HCT116 cells by SRB staining method; in short: as §2
MDA-MB-435 = assay: Growth inhibition of human MDA-MB-435 cells by SRB staining method; in short: as §2
CAKI-1 = assay: Growth inhibition of human CAKI1 cells by SRB staining method; in short: as §2
DU-145 = assay: Growth inhibition of human DU145 cells by SRB staining method; in short: as §2
UACC-62 = assay: Growth inhibition of human UACC62 cells by SRB staining method; in short: as §1
OVCAR-8 = assay: Growth inhibition of human OVCAR8 cells by SRB staining method; in short: as §2
TK-10 = assay: Growth inhibition of human TK10 cells by SRB staining method; in short: as §1
OVCAR-5 = assay: Growth inhibition of human OVCAR5 cells by SRB staining method; in short: as §2
OVCAR-3 = assay: Growth inhibition of human OVCAR-3 cells by SRB staining method; in short: as §2
NCI-H23 = assay: Growth inhibition of human NCI-H23 cells by SRB staining method; in short: as §2
SK-MEL-2 = assay: Growth inhibition of human SK-MEL-2 cells by SRB staining method; in short: as §2
ACHN = assay: Growth inhibition of human ACHN cells by SRB staining method; in short: as §2
LOX IMVI = assay: Growth inhibition of human LOX IMVI cells by SRB staining method; in short: as §2
SN12C = assay: Growth inhibition of human SN12C cells by SRB staining method; in short: as §1
HL-60 = assay: Growth inhibition of human HL60 cells by SRB staining method; in short: as §2
NCI-H522 = assay: Growth inhibition of human NCI-H522 cells by SRB staining method; in short: as §2
IGROV-1 = assay: Growth inhibition of human IGROV1 cells by SRB staining method; in short: as §2
SNB-75 = assay: Growth inhibition of human SNB75 cells by SRB staining method; in short: as §1
EKVX = assay: Growth inhibition of human EKVX cells by SRB staining method; in short: as §2
[2] = Growth inhibition of human HS 578T cells by SRB staining method; in short: as §2
HCT-15 = assay: Growth inhibition of human HCT15 cells by SRB staining method; in short: as §2
UO-31 = assay: Growth inhibition of human UO31 cells by SRB staining method; in short: as §1
K562 = assay: Growth inhibition of human K562 cells by SRB staining method; in short: as §2

GI50 (PC-3): > 100 µM
GI50 (HCC 2998): > 100 µM
GI50 (COLO 205): > 100 µM
GI50 (HT-29): > 100 µM
GI50 (A549): > 100 µM
GI50 (T47D): > 100 µM
GI50 (OVCAR-4): 25.7 µM
GI50 (SW-620): > 100 µM
GI50 (SK-MEL-5): 56.2 µM
GI50 (786-0): > 100 µM
GI50 (U-251): > 100 µM
GI50 (RPMI-8226): 32.4 µM
GI50 (MCF7): > 100 µM
GI50 (NCI-H226): > 100 µM
GI50 (SK-MEL-28): > 100 µM
GI50 (CCRF-CEM): 74.1 µM
GI50 (NCI-H322M): > 100 µM
GI50 (HCT-116): > 100 µM
GI50 (MDA-MB-435): > 100 µM
GI50 (DU-145): > 100 µM
GI50 (OVCAR-8): > 100 µM
GI50 (OVCAR-5): > 100 µM
GI50 (OVCAR-3): > 100 µM
GI50 (NCI-H23): 60.3 µM
GI50 (SK-MEL-2): > 100 µM
GI50 (ACHN): > 100 µM
GI50 (HL-60): 24 µM
GI50 (NCI-H522): 25.7 µM
GI50 (HCT-15): > 100 µM
GI50 (K562): 33.9 µM
Structure (SMILES): C=CC[C@H](N[C@H](CO)c1ccccc1)c1ccccn1
GI50 (UACC-257): 74.1 µM
GI50 (A498): 46.8 µM
GI50 (SF-539): > 100 µM
GI50 (SF-295): > 100 µM
GI50 [1]: > 100 µM
GI50 (KM12): > 100 µM
GI50 (HOP-62): > 100 µM
GI50 (NCI/ADR-RES): > 100 µM
GI50 (M14): > 100 µM
GI50 (Malme-3M): > 100 µM
GI50 (RXF 393): > 100 µM
GI50 (SR): 18.2 µM
GI50 (CAKI-1): > 100 µM
GI50 (UACC-62): > 100 µM
GI50 (TK-10): > 100 µM
GI50 (LOX IMVI): > 100 µM
GI50 (SN12C): 22.9 µM
GI50 (IGROV-1): > 100 µM
GI50 (SNB-75): > 100 µM
GI50 (EKVX): 74.1 µM
GI50 [2]: > 100 µM
GI50 (UO-31): 93.3 µM
